Assay type in all cases: functional
Assay [1] relates to Enterobacter cloacae. Briefly: Minimum inhibitory concentration against Enterobacter cloacae HA 2646 in vitro.
The subject of assay [2] is Escherichia coli. Briefly: Minimum concentration needed to produce linear DNA at an intensity relative to oxolinic at 10 ug/mL in Escherichia coli H560 in vitro. Put shortly: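 DNA gyrase cleavage test, run as previously described: end point is the lowest drug level (µg/mL) that yields linear DNA at a band intensity matching oxolinic acid at 10 µg/mL. Values come from duplicate or triplicate experiments and are stated as accurate to ±50%.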

Assay [3] deals with Staphylococcus aureus. As to the kind of experiment: Minimum inhibitory concentration against Staphylococcus aureus UC-76 in vitro.
In assay [4] the test system is Enterococcus faecalis. Briefly: Minimum inhibitory concentration against Streptococcus faecalis MGH-2 in vitro.
Assay [5] deals with Mus musculus. Briefly: In vivo potency against Staphylococcus aureus using mouse protection assay when given orally. The conditions noted are these: po, read-out: PD50.
Assay [6] relates to Streptococcus pyogenes. Briefly: (§1) Minimum inhibitory concentration against Streptococcus pyogenes C203 in vitro.
The test system of assay [7] is Mus musculus. As to the kind of experiment: In vivo potency against Escherichia coli vogel using mouse protection assay when given perorally. The conditions noted are these: po, read-out: PD50.
The subject of assay [8] is Streptococcus pneumoniae. As to the kind of experiment: Minimum inhibitory concentration against Streptococcus pneumoniae SV-1 in vitro.
Assay [9] has as its system Providencia rettgeri. Briefly: Minimum inhibitory concentration against Providencia rettgeri H1771 in vitro.
Assay [10] deals with Staphylococcus aureus. As to the kind of experiment: Minimum inhibitory concentration against Staphylococcus aureus H228 in vitro.
Assay [11] has as its system Pseudomonas aeruginosa. Briefly: Minimum inhibitory concentration against Pseudomonas aeruginosa UI-18 in vitro.
For assay [12], the system named is Escherichia coli. As to the kind of experiment: Minimum inhibitory concentration against Escherichia coli H560 in vitro.
In assay [13] the test system is Escherichia coli. Briefly: Minimum inhibitory concentration against Escherichia coli vogel in vitro.
In assay [14] the test system is Klebsiella pneumoniae. As to the kind of experiment: Minimum inhibitory concentration against Klebsiella pneumoniae MGH-2 in vitro.
The subject of assay [15] is Mus musculus. As to the kind of experiment: In vivo potency against Streptococcus pneumoniae using mouse protection assay when given orally. The settings on record: po, read-out: PD50.
Assay [16] relates to Streptococcus pneumoniae. As to the kind of experiment: In vivo potency against Streptococcus pneumoniae using mouse protection assay following p.o. administration. The settings on record: po, read-out: PD50.
The subject of assay [17] is Staphylococcus aureus. As to the kind of experiment: In vivo potency against Staphylococcus aureus using mouse protection assay following p.o. administration. The conditions noted are these: po, read-out: PD50.
The subject of assay [18] is Staphylococcus aureus. Briefly: In vivo potency against Staphylococcus aureus using mouse protection assay following s.c. administration. The conditions noted are these: sc, read-out: PD50.
Assay [19] deals with Mus musculus. As to the kind of experiment: In vivo potency against Escherichia coli vogel using mouse protection assay when given subcutaneously. The conditions noted are these: sc, read-out: PD50.
Assay [20] concerns Streptococcus pneumoniae. Briefly: In vivo potency against Streptococcus pneumoniae using mouse protection assay following s.c. administration. The settings on record: sc, read-out: PD50.
For assay [21], the system named is Bacteria. Described as §1.

The structures appear in SMILES notation. Converted amounts (≈) assume the structure as drawn.

This is an account of results in ChEMBL document CHEMBL1124270, “Quinolone antibacterial agents. Synthesis and structure-activity relationships of 8-substituted quinoline-3-carboxylic acids and 1,8-naphthyridine-3-carboxylic acids” (1988).

With `NCC1CCN(c2c(F)cc3c(=O)c(C(=O)O)cn(C4CC4)c3c2F)C1` (stereo not given), the minimal inhibitory concentration (MIC) came to 0.05 µg/mL (≈ 0.138 µM) in [1]; 0.003 µg/mL (≈ 0.00826 µM) in [3]; 0.013 µg/mL (≈ 0.0358 µM) in [4]; 0.013 µg/mL (≈ 0.0358 µM) in assay [6]; 0.006 µg/mL (≈ 0.0165 µM) in [8]; 0.1 µg/mL (≈ 0.275 µM) in assay [9]. Further, the minimum inhibitory concentration (MIC) in assay [10] is 0.025 µg/mL (≈ 0.0688 µM); in assay [11] it was 0.2 µg/mL (≈ 0.55 µM); in [12] it was 0.006 µg/mL (≈ 0.0165 µM); in [13] it was 0.025 µg/mL (≈ 0.0688 µM); in assay [14], 0.05 µg/mL (≈ 0.138 µM). Also, in [2], the DNA cleavage conc (gyrase) amounted to 0.25 µg/mL. For the same compound, the ED50 in assay [5] is 78 mg/kg; in assay [7], 6 mg/kg; in [15] it was 10 mg/kg.

For `NCC1CCN(c2nc3c(cc2F)c(=O)c(C(=O)O)cn3C2CC2)C1` (stereo not given), the MIC in [1] was found to be 0.1 µg/mL (≈ 0.289 µM); in assay [3] it was 0.006 µg/mL (≈ 0.0173 µM); in assay [4], 0.025 µg/mL (≈ 0.0722 µM); in assay [6], 0.025 µg/mL (≈ 0.0722 µM); in assay [8], 0.1 µg/mL (≈ 0.289 µM); in assay [9], 0.4 µg/mL (≈ 1.15 µM). For the same compound, the minimal inhibitory concentration (MIC) in assay [10] turned out to be 0.2 µg/mL (≈ 0.577 µM); in assay [11], 0.2 µg/mL (≈ 0.577 µM); in [12] it was 0.025 µg/mL (≈ 0.0722 µM); in [13], 0.1 µg/mL (≈ 0.289 µM); in assay [14] it was 0.1 µg/mL (≈ 0.289 µM). The same compound came in with a DNA cleavage conc (gyrase) in assay [2] of 0.5 µg/mL. The figures for the ED50 in assay [5], in [7] and in [15] were 55 mg/kg, 17 mg/kg and 100 mg/kg, respectively.

As to `CNCC1CCN(c2c(F)cc3c(=O)c(C(=O)O)cn(C4CC4)c3c2F)C1` (stereo not given), the minimal inhibitory concentration (MIC) in assay [1] was 0.025 µg/mL (≈ 0.0662 µM); in assay [3] it was 0.013 µg/mL (≈ 0.0344 µM); in [4] it was 0.013 µg/mL (≈ 0.0344 µM); in [6] it was 0.006 µg/mL (≈ 0.0159 µM); in assay [8] it was 0.006 µg/mL (≈ 0.0159 µM); in assay [9], 0.2 µg/mL (≈ 0.53 µM). Also, the MIC in assay [10] came to 0.025 µg/mL (≈ 0.0662 µM); in assay [11] it was 0.2 µg/mL (≈ 0.53 µM); in assay [12], 0.006 µg/mL (≈ 0.0159 µM); in [13], 0.05 µg/mL (≈ 0.132 µM); in [14], 0.05 µg/mL (≈ 0.132 µM). The compound also showed a DNA cleavage conc (gyrase) in assay [2] of 0.25 µg/mL. Moreover, the ED50 in assay [5] was determined as 22 mg/kg; in assay [7], 2 mg/kg; in assay [15] it was 2 mg/kg.

Consider `CC(C)NCC1CCN(c2c(F)cc3c(=O)c(C(=O)O)cn(C4CC4)c3c2F)C1` (stereo not given), for which the MIC in [1] turned out to be 0.2 µg/mL (≈ 0.493 µM); in [3], 0.013 µg/mL (≈ 0.0321 µM); in assay [4], 0.025 µg/mL (≈ 0.0617 µM); in assay [6], 0.05 µg/mL (≈ 0.123 µM); in assay [8], 0.05 µg/mL (≈ 0.123 µM); in assay [9] it was 0.4 µg/mL (≈ 0.987 µM). Further, the minimal inhibitory concentration (MIC) in [10] amounted to 0.05 µg/mL (≈ 0.123 µM); in assay [11] it was 1.6 µg/mL (≈ 3.95 µM); in assay [12] it was 0.05 µg/mL (≈ 0.123 µM); in [13], 0.1 µg/mL (≈ 0.247 µM); in assay [14], 0.2 µg/mL (≈ 0.493 µM). In addition, the DNA cleavage conc (gyrase) in assay [2] was determined as 2.8 µg/mL. Moreover, the ED50 in [16] amounted to 7 mg/kg; in [7] it was 6 mg/kg; in [17], 42 mg/kg; in [18], 12 mg/kg; in assay [19], 1 mg/kg; in [20], 2 mg/kg.

For `CNCC1CCN(c2nc3c(cc2F)c(=O)c(C(=O)O)cn3C2CC2)C1` (stereo not given), the MIC in assay [1] came out at 0.2 µg/mL (≈ 0.555 µM); in assay [3], 0.025 µg/mL (≈ 0.0694 µM); in assay [4] it was 0.2 µg/mL (≈ 0.555 µM); in [21], 0.05 µg/mL (≈ 0.139 µM); in assay [8], 0.025 µg/mL (≈ 0.0694 µM); in assay [9] it was 0.4 µg/mL (≈ 1.11 µM). Further, the MIC is 0.2 µg/mL (≈ 0.555 µM) in assay [10]; 0.8 µg/mL (≈ 2.22 µM) in assay [11]; 0.05 µg/mL (≈ 0.139 µM) in [12]; 0.1 µg/mL (≈ 0.277 µM) in [13]; 0.2 µg/mL (≈ 0.555 µM) in assay [14]. Besides, in assay [2], the DNA cleavage conc (gyrase) is 1 µg/mL. Besides, the ED50 in assay [16] is 27 mg/kg; in assay [7] it was 3 mg/kg; in [17] it was 3 mg/kg; in assay [18], 1 mg/kg; in [19] it was 1 mg/kg; in [20], 11 mg/kg.

In the case of `Cl.NC1CCN(c2c(F)cc3c(=O)c(C(=O)O)cn(C4CC4)c3c2F)C1` (stereo not given), the minimum inhibitory concentration (MIC) in [1] is 0.025 µg/mL; in assay [3], 0.025 µg/mL; in assay [4], 0.05 µg/mL; in assay [6] it was 0.05 µg/mL; in assay [8] it was 0.05 µg/mL; in [9], 0.05 µg/mL. The MIC amounted to 0.05 µg/mL in [10]; 0.1 µg/mL in assay [11]; 0.006 µg/mL in assay [12]; 0.013 µg/mL in assay [13]; 0.025 µg/mL in [14]. This compound also gave a DNA cleavage conc (gyrase) in assay [2] of 0.1 µg/mL. The ED50 in [16] worked out at 15 mg/kg; in assay [7] it was 1 mg/kg; in assay [17], 7 mg/kg; in assay [18] it was 3 mg/kg; in [19] it was 0.2 mg/kg; in assay [20] it was 6 mg/kg.

With `Cl.NC1CCN(c2c(F)cc3c(=O)c(C(=O)O)cn(C4CC4)c3c2Cl)C1` (stereo not given) [CLINAFLOXACIN HYDROCHLORIDE], the minimal inhibitory concentration (MIC) in [1] was found to be 0.025 µg/mL; in assay [3] it was 0.013 µg/mL; in [4], 0.05 µg/mL; in [6] it was 0.05 µg/mL; in assay [8] it was 0.05 µg/mL; in assay [9], 0.025 µg/mL. For the same compound, the minimal inhibitory concentration (MIC) amounted to 0.05 µg/mL in assay [10]; 0.05 µg/mL in assay [11]; 0.006 µg/mL in [12]; 0.013 µg/mL in assay [13]; 0.025 µg/mL in assay [14]. The DNA cleavage conc (gyrase) in [2] turned out to be 0.5 µg/mL. Moreover, the ED50 was 10 mg/kg in [16]; 3 mg/kg in assay [7]; 13 mg/kg in [17]; 5 mg/kg in [18]; 0.6 mg/kg in [19]; 4 mg/kg in assay [20].

In the case of `CCNCC1CCN(c2c(F)cc3c(=O)c(C(=O)O)cn(C4CC4)c3c2F)C1` (stereo not given) [PD-117558], the minimum inhibitory concentration (MIC) in assay [1] came to 0.1 µg/mL (≈ 0.255 µM); in assay [3], 0.006 µg/mL (≈ 0.0153 µM); in assay [4], 0.025 µg/mL (≈ 0.0639 µM); in assay [6], 0.025 µg/mL (≈ 0.0639 µM); in [8], 0.025 µg/mL (≈ 0.0639 µM); in assay [9] it was 0.2 µg/mL (≈ 0.511 µM). The MIC in assay [10] was found to be 0.025 µg/mL (≈ 0.0639 µM); in assay [11] it was 0.4 µg/mL (≈ 1.02 µM); in assay [12], 0.025 µg/mL (≈ 0.0639 µM); in [13], 0.05 µg/mL (≈ 0.128 µM); in assay [14] it was 0.1 µg/mL (≈ 0.255 µM). For the same compound, the DNA cleavage conc (gyrase) in [2] was 0.25 µg/mL. Besides, the ED50 in [16] is 3 mg/kg; in assay [7], 4 mg/kg; in assay [17], 59 mg/kg; in assay [18] it was 40 mg/kg; in assay [19] it was 1 mg/kg; in assay [20] it was 2 mg/kg.

The MIC is the lowest concentration found to suppress growth.
